Measured values gathered from unrelated publications.
Protocols differ between the studies behind these lines.
CASP9: Caspase-9 (CASP9, Homo sapiens, UniProt P55211)
EEF2K: Eukaryotic elongation factor 2 kinase (EEF2K, Homo sapiens, UniProt O00418)
MMP1: Interstitial collagenase (MMP1, Homo sapiens, UniProt P03956)

For `O=C(Nc1cccnn1)N1CCN([C@@H]2CCOc3cc(C(F)(F)F)ccc32)CC1`, the inhibition was 5% (Alpha-1B adrenergic receptor (ADRA1B, Homo sapiens, UniProt P35368); cell-free assay; 20 µM).
The inhibition of `COC(=O)CC[C@H](NC(=O)[C@H](CC(C)C)NC(=O)OCc1ccccc1)C(=O)N[C@@H](Cc1cnc[nH]1)C(=O)N[C@@H](CC(=O)OC)C(=O)CF` is reported as 7% (CASP9; enzyme activity; inhibitor; 0.1 µM).
`Cn1cc(-c2cc(F)cc(N3CCn4c(cc5c4CCCC5)C3=O)c2CO)cc(Nc2ccc(N3CCN(C4COC4)CC3)cn2)c1=O` gave an inhibition of 4% (EEF2K; enzyme activity; inhibitor; 0.1 µM).
For `CCOC(=O)c1ccc(OC(=O)CCCCCNC(=N)N)cc1`, the inhibition was 2% (MMP1; enzyme activity; inhibitor; 10 µM).
The inhibition of `CCN(CC)CCCC[C@H](NC(=O)[C@H](CC(C)C)NC(=O)[C@H](C)NC(=O)[C@H](Cc1ccccc1)NC(=O)c1ccc(C(C)(C)C)cc1)C(=O)N[C@@H](CO)C(=O)OC` is reported as 7% (C-C chemokine receptor type 1 (CCR1, Homo sapiens, UniProt P32246); ligand displacement; radioligand; 10 µM).
For `COc1ccc(S(=O)(=O)N2CCCCC2)cc1C`, the inhibition was less than 30% (Corticotropin-releasing factor receptor 1 (CRHR1, Homo sapiens, UniProt P34998); ligand displacement; radioligand; 10 µM).
With `c1ccc(C(NCCNC(c2ccccc2)c2ccccc2)c2ccccc2)cc1` the inhibition was -10% (MMP1; enzyme activity; inhibitor; 10 µM).
For `N=C(N)c1ccc2cc(OC(=O)c3ccc(N=C(N)N)cc3)ccc2c1`, the inhibition was 0% (CASP9; enzyme activity; inhibitor; 10 µM).
`C#Cc1n[nH]c2c(-c3cn([C@@H](C)c4ccccc4)c(=O)[nH]c3=O)cc(F)cc12` gave an inhibition of 2.3% (EEF2K; enzyme activity; inhibitor; 0.1 µM).
`CN(C)C(=O)COC(=O)Cc1ccc(OC(=O)c2ccc(NC(=N)N)cc2)cc1` has an inhibition of 3% (MMP1; enzyme activity; inhibitor; 10 µM).
For `COc1cc(Nc2ncc(F)c(Nc3ccc4c(n3)NC(=O)C(C)(C)O4)n2)cc(OC)c1OC`, the inhibition was 84% (Cyclin-dependent kinase-like 1 (CDKL1, Homo sapiens, UniProt Q00532); binding; competition with immobilised ligand; 10 µM).
For `COc1ccc(S(=O)(=O)N(CC(=O)NO)CC(C)C)cc1`, the inhibition was 77% (MMP1; enzyme activity; inhibitor; 10 µM).
For `Cc1ncc(C)n2nc(/C=C/c3nc(N4CCCC4)cc(N4CCOCC4)n3)nc12`, the inhibition was 7% (MMP1; enzyme activity; inhibitor; 10 µM).
With `Cn1cc(-c2cccc(N3CCc4c(sc5c4CC(C)(C)C5)C3=O)c2CO)cc(Nc2ccncn2)c1=O` the inhibition was 9% (Hepatocyte growth factor receptor (MET, Homo sapiens, UniProt P08581); enzyme activity; inhibitor; 1 µM).
With `C#Cc1n[nH]c2c(-c3cn(C(C)c4ccccn4)c(=O)[nH]c3=O)cc(F)cc12` (stereo not drawn) the inhibition was 25.2% (TGF-beta receptor type-1 (TGFBR1, Homo sapiens, UniProt P36897); enzyme activity; inhibitor; 1 µM).
